Experimental data reported in the EternaBench riboswitch data.

Tested on: MS2 coat protein
Assay: apparent Kd, MS2 coat protein; higher = weaker binding; RNA-MaP array; FMN 200 µM where present
Method in brief: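 Apparent Kd: the median of filtered binding-curve fits from single clusters. Designs were transcribed on Illumina sequencing-chip clusters by stalled E. coli RNA polymerase and titrated with SNAP-549-labelled MS2 coat protein from 0.7 or 1.5 nM, doubling to 3 µM, in 100 mM Tris-HCl pH 7.5, 80 mM KCl, 4 mM MgCl2, BSA, DTT, yeast tRNA and Tween-20. Each series ran without and then with constant ligand, and green signal was normalised to red-channel RNA signal and control-cluster median Fmax.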

[1] = designed as: OFF switch for flavin mononucleotide, no ligand
[2] = ligand present: flavin mononucleotide, designed as: OFF switch for flavin mononucleotide
[3] = designed as: ON switch for flavin mononucleotide, no ligand
[4] = ligand present: flavin mononucleotide, designed as: ON switch for flavin mononucleotide

Row | Sequence | apparent Kd [1] | apparent Kd [2] | apparent Kd [3] | apparent Kd [4]
1 | UAAAUUUUAUGAUAUUAUGACAGUAGAAGGCUAUACAUGUUGAUACAUGAGGAUCACCCAUGUAUAGAGGAUAUAUACAAUUAU | 1050 nM | 315 nM |  | 
2 | GUUUCGUCAGGAUAUGUGGCUUCGAUCGUGCGAAGAAGGCUACAGAAGGCACAUGAGGAUCACCCAUGUUCGUC |  | 34.6 nM |  | 
3 | CAAUUUAUAGCAGGAUAUAUAAUACAAUGAUUAAUAGAAGGGUUUAAUACAUGAGGAUCACCCAUGUCAUGUGUCAUAAUAACC | 33.4 nM | 28.8 nM |  | 
4 | GUAGCAUACCGAGGAUAUUCAUUACAUGAGGAUCACCCAUGUUUUAUAGGCCGAUUACGGCCUUGGGAGAAGGCGGAAUGCUAC |  |  | 14.8 nM | 11.1 nM
5 | AGGGCGAAAUGGCUCUAUGAGAUGAGAAGGGUAGGAGGGUGGAAGUACAUGAGGAUCACCCAUGUACAGGAUAUCAUGCCGAUU | 6.42 nM | 6.4 nM |  | 
6 | GACAUGAGGAUCACCCAUGUCCUUCCAGAAGGCUGGCGCGCGAAACCUAAAUCAGUUCCGGGCACAGAGGAUAUGGGCAGUUGG |  |  | 67.2 nM | 14.3 nM
7 | AAAUAGAUACAUGAGGAUCACCCAUGUUAAUAGGUGUUUGUCAGAAGGCAUUAUGAGAGAAUUAAUGAGGAUAUGAAAUAUGAU |  |  | 39.3 nM | 22.8 nM
8 | GUAUUAAAGAUCCAUUUAUACAACAUGAGGAUCACCCAUGUGCAGGAUAUCGUGUGUUUUAUAUUCGAGAAGGGCAAAUUCAUU | 50.7 nM | 105 nM |  | 
9 | CUUUUGUGAGGAUAUCAGUAGUAAAUAAAUAAAAUUACUACUGAGAAGGCACAUGAGGAUCACCCAUGUUCCUC | 41.2 nM | 305 nM |  | 
10 | UUUUACGUUUCGUAGCAGUGUCAUCGAGAAGGCCCUGACAUGAGGAUCACCCAUGUUGUUACAUGGGAGGAUAUCGAUGAUAAA |  |  | 15.9 nM | 5.75 nM
11 | UUAGAGGAUUAAGGAUAUGCAGAGAGAUCAUGCGCGUCGCGCACAUGAGGAUCACCCAUGUAAGAGCAGAAGGUAACUAUGAUC | 19.9 nM | 18.4 nM |  | 
12 | AGCUGUGGCCGAGGAUAUCAAGAACCAUGGAAAACCAUGGAACCUUGACAUGAGGAUCACCCAUGUGAGAAGGCGGUCUCAGCA | 14.4 nM | 11.7 nM |  | 
13 | GUGCUCGUGUGAGGAUAUGCUUCCGUUUCGGCUGCAGAAGGUACUAUUAUACAUGAGGAUCACCCAUGUCUCUUUUCUUCGGUG |  |  | 33.1 nM | 33.7 nM
14 | UGUCGGAGCAGAGGAUAUUACAUGAGGAUCACCCAUGUAUGAACCAAUAGCUGGUAACAGCAAUGUAAGAAGGCUGCUCCGACA | 14.1 nM | 176 nM |  | 
15 | CGUUAUGAUAAAGGAUAUAUAAUAGAUAUACAUGAGGAUCACCCAUGUUACAUGGAUUCAAAUUUAUAGAAGGUUAUCCUAUCG | 36 nM | 22.6 nM |  | 
16 | AAUUUGGUCGUAGGAUAUCGGAAGCGGUGCGAACGAGAAGGGCGACAUGAGGAUCACCCAUGUAGCCACGAAGGCGAUCCUUGG | 9.75 nM | 16.3 nM |  | 
17 | UUGAUUAUACAAGGAUAUCUAUUGUAAUUGAGACUUACAUGAGGAUCACCCAUGUUAAUAUUUUUAGAGAAGGUGUAUUUUCAG |  |  | 32.3 nM | 22.9 nM
18 | AACAUGGUAUCAGGAUAUGGGUGUCACAACCACUCAGAAGGGAUACCGAUGACAUGAGGAUCACCCAUGUCGCUAUUUACCUGU |  |  | 17.2 nM | 7.98 nM
19 | GAGUGGAGGUAAGGAUAUACAAUGAUAAUCACAGUAGAAGGUACUAACAUGAGGAUCACCCAUGUAGGACUAUACCAGAGAGGG |  |  | 17.4 nM | 18 nM
20 | AAGUAGAUCCGAGGAUAUACAAUCCGGAAACGGUACAUGAGGAUCACCCAUGUAGAAGGCGGAUCUACAGGUACUAAAGUACCU | 5.58 nM | 7.98 nM |  | 
21 | AGGUCAACCACAGGAUAUGGCUAGCAUAGCUAGCCAGAAGGGUGGUCGUAACCAUGUAAAUACAUGAGGAUCACCCAUGUAUCC |  |  | 235 nM | 66.5 nM
22 | GCUAGUAUUGCAGGAUAUUGUAAUUUAUUAUUUCAAGAAGGGCAUUACAUGAGGAUCACCCAUGUCAUCCUAUGGUAUACUAGC | 10.6 nM | 22.8 nM |  | 
23 | GUAGAGAUUACAUGAGGAUCACCCAUGUCAGAACGGGUAAUCAGAAGGUAUUAUUAGAGAGAGGGUAAGGAUAUGAUUUUUUAU |  |  | 634 nM | 438 nM
